Values after ≈ are worked out from the molar mass of the structure shown.

Drawing on ChEMBL document CHEMBL1250544, “Diversity-oriented synthesis of cyclic acyldepsipeptides leads to the discovery of a potent antibacterial agent” (2010), this text covers MIC and MBC for 7 compounds.

The test system of assay [1] is Staphylococcus aureus. Nature of the assay: Antimicrobial activity against methicillin-susceptible Staphylococcus aureus ATCC 3556 after 24 hrs by broth microdilution assay. It is filed as functional. The method in brief: (§1)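 CLSI broth microdilution run in duplicate. Compounds were dissolved in DMSO and serially diluted twofold in cation-adjusted Mueller–Hinton broth (25 µg/mL calcium, 12.5 µg/mL magnesium). Inoculum was verified by colony counts on tryptic soy agar. MIC was the lowest concentration visually inhibiting >99% of colonies.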
Background: Dilution methods test growth across graded concentrations, often in twofold steps.

Assay [2] has as its system Staphylococcus aureus. Nature of the assay: Antimicrobial activity against methicillin-resistant Staphylococcus aureus from blood after 24 hrs by broth microdilution assay. The format is functional. The essentials: (§2)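 CLSI broth microdilution in duplicate on clinical isolates from Veterans Affairs Medical Center patients. Compounds were dissolved in DMSO and serially diluted twofold in cation-adjusted Mueller–Hinton broth (25 µg/mL Ca, 12.5 µg/mL Mg). Inoculum was verified by colony counts on tryptic soy agar. MIC is the lowest concentration visually inhibiting >99%.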

The test system of assay [3] is Enterococcus faecalis. The assay is described as follows: Antimicrobial activity against Enterococcus faecalis ATCC 29212 after 24 hrs by broth microdilution assay. The format is functional. The settings on record: ATCC 29212, 24 h. The essentials:
as §1

For assay [4], the system named is Enterococcus faecalis. Nature of the assay: Antimicrobial activity against Enterococcus faecalis clinical isolate obtained from rectal swab after 24 hrs by broth microdilution assay. It is filed as functional. The essentials: as §1
Another assay has as its system Enterococcus faecium. Nature of the assay: Antimicrobial activity against vancomycin-resistant Enterococcus faecium clinical isolate obtained from tissue after 24 hrs by broth microdilution assay. It is filed as functional. The essentials:
as §2

Assay [5] concerns Enterococcus faecalis. Nature of the assay: Antimicrobial activity against vancomycin-resistant Enterococcus faecalis clinical isolate obtained from rectal swab after 24 hrs by broth microdilution assay.
[6] abbreviates: Staphylococcus aureus, ATCC 3556, 24 h, read-out: MIC.
Where [7] appears, read: Staphylococcus aureus, 24 h, read-out: MBC.

In general, MIC refers to the least concentration at which growth counts as inhibited. A word on the MBC: it is the lowest tested concentration that kills the bacteria rather than only halting them. Turning to `CCCC/C=C/C(=O)N[C@@H](Cc1cccc(F)c1)C(=O)N[C@@H]1COC(=O)[C@@H]2CCCN2C(=O)[C@H](C)NC(=O)C2(CCC2)N(C)C(=O)[C@@H]2CCCN2C1=O`, the MIC was above 312 µg/mL against Staphylococcus aureus [1] and 312 µg/mL (≈ 422 µM) in the assay with Staphylococcus aureus [1] (setting [6]). The MBC in the assay on Staphylococcus aureus [2] (setting [7]) is above 312 µg/mL.
On to `CCCC/C=C/C(=O)N[C@@H](Cc1cccc(F)c1)C(=O)N[C@@H]1COC(=O)[C@@H]2CCCN2C(=O)[C@H](C)NC(=O)[C@H]2CCCCN2C(=O)[C@@H]2CCCN2C1=O`, for which the MIC with Staphylococcus aureus [1] (setting [6]) is above 312 µg/mL. For the same compound, in the assay with Staphylococcus aureus [2] (setting [7]), the MBC was above 312 µg/mL.
For `CCCC/C=C/C(=O)N[C@@H](Cc1cccc(F)c1)C(=O)N[C@@H]1COC(=O)[C@@H]2CCCN2C(=O)[C@H](C)NC(=O)C2(CCCC2)N(C)C(=O)[C@@H]2CCCN2C1=O`, in the assay on Staphylococcus aureus [2] (setting [7]), the minimum bactericidal concentration (MBC) is above 312 µg/mL.
For the compound `CCCC/C=C/C(=O)N[C@@H](Cc1cccc(F)c1)C(=O)N[C@@H]1COC(=O)[C@@H]2CCCN2C(=O)[C@H](C)NC(=O)C2(CCCCC2)N(C)C(=O)[C@@H]2CCCN2C1=O`, in the assay with Staphylococcus aureus [2] (setting [7]), the MBC is above 312 µg/mL.
As to `CCCC/C=C/C(=O)N[C@@H](Cc1cccc(F)c1)C(=O)N[C@@H]1COC(=O)[C@@H]2CCCN2C(=O)[C@H](C)NC(=O)[C@@H]2CC(C)CCN2C(=O)[C@@H]2CCCN2C1=O` (some centres undefined), the MIC in the assay with Staphylococcus aureus [1] (setting [6]) is 0.6 µg/mL (≈ 0.797 µM); with Enterococcus faecalis [3], 0.04 µg/mL (≈ 0.0531 µM); against Enterococcus faecalis [4], 0.02 µg/mL (≈ 0.0266 µM); in the assay with Enterococcus faecium, 0.04 µg/mL (≈ 0.0531 µM); in the assay on Enterococcus faecalis [5], 0.04 µg/mL (≈ 0.0531 µM). Besides, the MBC in the assay on Enterococcus faecalis [3] was found to be 0.08 µg/mL (≈ 0.106 µM); in the assay on Enterococcus faecalis [4], 0.04 µg/mL (≈ 0.0531 µM); against Enterococcus faecium, 0.08 µg/mL (≈ 0.106 µM); with Enterococcus faecalis [5] it was 0.04 µg/mL (≈ 0.0531 µM).
Take `CCCC/C=C/C(=O)N[C@@H](Cc1cccc(F)c1)C(=O)N[C@@H]1COC(=O)[C@@H]2CCCN2C(=O)[C@H](C)NC(=O)[C@H]2CC(C)CCN2C(=O)[C@@H]2CCCN2C1=O` (some centres undefined): in the assay on Staphylococcus aureus [1] (setting [6]), the MIC was above 156 µg/mL.
For the compound `CCCC/C=C/C(=O)N[C@@H](Cc1cccc(F)c1)C(=O)N[C@@H]1COC(=O)[C@@H]2CCCN2C(=O)[C@H](C)NC(=O)[C@@H]2CCCCN2C(=O)[C@@H]2CCCN2C1=O`, the MIC against Staphylococcus aureus [1] was determined as 1.25 µg/mL (≈ 1.69 µM); in the assay with Staphylococcus aureus [1] (setting [6]), 1.25 µg/mL (≈ 1.69 µM); against Enterococcus faecalis [3], 0.16 µg/mL (≈ 0.217 µM); against Enterococcus faecalis [4] it was 0.04 µg/mL (≈ 0.0541 µM); against Enterococcus faecium it was 0.08 µg/mL (≈ 0.108 µM); in the assay with Enterococcus faecalis [5] it was 0.04 µg/mL (≈ 0.0541 µM). Besides, the minimal bactericidal concentration (MBC) amounted to 1.25 µg/mL (≈ 1.69 µM) against Staphylococcus aureus [2]; 1.25 µg/mL (≈ 1.69 µM) in the assay on Staphylococcus aureus [2] (setting [7]); 1.25 µg/mL (≈ 1.69 µM) in the assay on Enterococcus faecalis [3]; 0.04 µg/mL (≈ 0.0541 µM) against Enterococcus faecalis [4]; 0.08 µg/mL (≈ 0.108 µM) against Enterococcus faecium; 0.04 µg/mL (≈ 0.0541 µM) against Enterococcus faecalis [5].
